Where a SMILES comes first, the peptide text is derived from it. The star is where a group is joined. Cbz = O=C(OCc1ccccc1)*
Tests used:
NFAT5 [1] = test: NFAT5-dependent GFP reporter assay; type: cell-based, murine; details: for IC50: Mus musculus, RAW264.7, read-out: IC50, NFAT5-dependent reporter activity
Summary of the method: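 Cells were stimulated with LPS (1 μg/ml) for 20 h alongside graded test compound or BBR. GFP was read by flow cytometry and expressed as % ΔMFI = (treated MFI − untreated MFI) × 100 / untreated MFI.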

RAW 264.7 cells = test: NO production; type: cell-based, murine; details: RAW 264.7, LPS 1 μg/ml 24 h, Griess assay
Summary of the method: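 RAW 264.7 macrophages were kept in RPMI 1640 with 10% FBS. Cells were preincubated for 1 h with graded test compound, then stimulated with LPS (1 μg/ml) for 24 h. Supernatant was mixed with an equal volume of Griess reagent for 15 min at room temperature to give nitrite. Three independent experiments, each in triplicate, mean ± SD.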

RAW 264.7 macrophages = test: Pro-inflammatory NFAT5 target gene expression in LPS-stimulated RAW 264.7; type: cell-based, murine
[2] = system: murine peritoneal macrophages; test: High salt-stimulated murine peritoneal macrophages; type: cell-based; details: NaCl 45 mM 6 h, 0.8 μM
NFAT1 = test: NFAT promoter reporter assay; type: cell-based, human; details: HEK293 cells stimulated with PMA, 1 μM
murine splenocytes = test: LPS-stimulated murine splenocytes; type: cell-based; details: total splenocytes of mice, LPS 1 μg/ml 24 h, 0.8 μM
NFAT5 [3] = test: High salt-induced NFAT5 and tonicity-inducible gene expression in RAW 264.7; type: cell-based, murine; details: for high salt-induced increase in NFAT5 mRNA and protein: RAW 264.7, NaCl 45 mM 12 h, KRN2 1 μM, SB203580 5 μM
NFAT5 [4] = test: LPS-induced NFAT5 expression and nuclear translocation; type: cell-based, murine
NF-κB p65 = test: p65 phosphorylation/translocation and IκB degradation; type: cell-based, murine; details: RAW 264.7, LPS 1 µg/ml
Summary of the method: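 RAW 264.7 cells were incubated in cytoplasmic lysis buffer for 15 min on ice and centrifuged; the supernatant was taken as the cytosolic fraction. The pellet was taken up in nuclear lysis buffer and spun for 20 min at 12,000 rpm. Fractions were run on SDS-PAGE, transferred to nitrocellulose and probed for p65, with NMP p84 and α-tubulin as fraction markers, using ECL detection. Whole-cell lysates were prepared in RIPA buffer for 15 min at 4 °C and protein measured by Bradford assay.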

CREB = CREB promoter reporter assay; type: cell-based; details: 1 µM test compound
ELK = ELK promoter reporter assay; type: cell-based; details: 1 µM test compound
[5] = system: mice with collagen-induced arthritis (CIA); test: Collagen-induced arthritis; type: in vivo
NFAT5 promoter = test: Nfat5 promoter GFP reporter assay; type: cell-based, murine; details: RAW 264.7, 1 μM
Summary of the method: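 RAW 264.7 cells carried a GFP reporter containing two NF-κB binding sites from upstream of the Nfat5 gene. Cells were preincubated with test compound (1 μM) for 1 h, then stimulated for 20 h with either LPS (1 μg/ml) or NaCl (45 mM). GFP was measured by flow cytometry as % ΔMFI relative to untreated cells. Three independent experiments.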

[6] = target: NF-κB p65 binding to Nfat5 promoter 1 (Homo sapiens, UniProt Q04206); test: Electrophoretic mobility shift assay; details: recombinant p65 400 ng; KRN2 5, 20, 50 μM; MG132 20 μM
Chain of NF-κB p65 binding to Nfat5 promoter 1 (Q04206 whole entry): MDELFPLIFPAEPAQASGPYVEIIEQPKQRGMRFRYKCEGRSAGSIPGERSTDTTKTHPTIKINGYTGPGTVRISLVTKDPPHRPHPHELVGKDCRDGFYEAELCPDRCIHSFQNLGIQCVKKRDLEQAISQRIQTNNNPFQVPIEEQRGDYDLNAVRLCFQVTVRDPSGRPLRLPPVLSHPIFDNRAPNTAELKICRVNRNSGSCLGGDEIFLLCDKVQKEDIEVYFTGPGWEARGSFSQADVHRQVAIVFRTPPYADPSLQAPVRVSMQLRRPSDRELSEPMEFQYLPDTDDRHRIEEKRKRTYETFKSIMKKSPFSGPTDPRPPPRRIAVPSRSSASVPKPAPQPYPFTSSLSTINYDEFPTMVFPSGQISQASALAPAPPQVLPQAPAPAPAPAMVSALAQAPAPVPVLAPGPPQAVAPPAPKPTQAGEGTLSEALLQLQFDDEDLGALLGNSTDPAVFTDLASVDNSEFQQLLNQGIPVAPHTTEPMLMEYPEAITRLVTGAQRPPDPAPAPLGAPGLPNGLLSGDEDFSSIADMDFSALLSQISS

p38 MAPK = p38 MAPK activity; type: cell-based; details: RAW 264.7, LPS 1 µg/ml, KRN2 0.8 µM
[7] = Pharmacokinetic profile in rats; type: in vivo; details: rat
Summary of the method: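 Rats were dosed intravenously or orally and plasma concentration–time profiles were obtained. Half-life came from the oral profile. Oral bioavailability (F%) was calculated from oral versus intravenous exposure.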

[8] = target: NF-κB p65 binding to the Nfat5 promoter (Mus musculus, UniProt Q04207); test: ChIP assay; type: cell-based, murine; details: RAW 264.7, 1 μM, LPS 1 μg/ml 12 h
Chain of NF-κB p65 binding to the Nfat5 promoter (Q04207 whole entry): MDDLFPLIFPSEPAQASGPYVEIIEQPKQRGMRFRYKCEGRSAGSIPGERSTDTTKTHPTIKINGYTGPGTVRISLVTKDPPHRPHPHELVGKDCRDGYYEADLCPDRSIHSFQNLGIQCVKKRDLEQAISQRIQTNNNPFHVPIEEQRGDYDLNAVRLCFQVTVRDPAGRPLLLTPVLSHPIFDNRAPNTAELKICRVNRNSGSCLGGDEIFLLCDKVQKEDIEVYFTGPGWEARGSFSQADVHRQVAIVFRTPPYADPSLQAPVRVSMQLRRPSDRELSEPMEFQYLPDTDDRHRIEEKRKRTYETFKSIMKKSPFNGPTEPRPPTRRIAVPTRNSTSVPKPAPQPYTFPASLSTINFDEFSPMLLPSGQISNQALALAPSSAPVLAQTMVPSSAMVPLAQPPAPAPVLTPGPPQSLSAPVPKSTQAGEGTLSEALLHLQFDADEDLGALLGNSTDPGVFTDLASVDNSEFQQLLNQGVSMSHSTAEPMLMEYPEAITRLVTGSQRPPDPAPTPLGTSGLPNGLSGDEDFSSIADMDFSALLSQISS
Summary of the method: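 RAW 264.7 cells were pretreated with test compound (1 μM) for 1 h, then given LPS (1 μg/ml) for 12 h. Cells were fixed in 1% formaldehyde for 10 min at 37 °C, nuclei isolated and chromatin sonicated, with an input aliquot kept. Immunoprecipitation used anti-p65. DNA was extracted with phenol/chloroform, ethanol-precipitated and PCR-amplified with Nfat5 promoter primers; Nfat5 exon primers served as negative control. Three independent experiments.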

[9] = system: murine peritoneal macrophages; test: LPS-stimulated murine peritoneal macrophages; type: cell-based; details: 0.8 μM
[10] = system: adjuvant-induced arthritis (AIA) in mice; test: Adjuvant-induced arthritis; type: in vivo
Summary of the method: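 AIA induced in 8-week-old C57BL/6 mice with 2 mg CFA given intradermally. Test compound was given at 3 mg/kg i.p. daily for 2 weeks, with PBS as vehicle. Ankle and footpad thickness were tracked over the 2 weeks (6 mice/group, mean ± SD). Joints were fixed in […] for 1 day and decalcified in 5% formic acid for 2 weeks. Sections were blocked with 10% goat serum, then stained overnight at 4 °C with anti-F4/80 (1/50), biotinylated anti-rabbit IgG, streptavidin-peroxidase and DAB.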

ROS = ROS production by flow cytometry; type: cell-based, murine; details: RAW 264.7, LPS 1 µg/ml, KRN2 0.8 µM
splenocytes of CIA mice = test: LPS-stimulated splenocytes from treated CIA mice; type: in vivo; details: splenocytes of CIA mice treated orally, LPS 1 μg/ml 24 h
Summary of the method: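 CIA was induced in mice by CII/CFA immunization with a CII/IFA boost. Mice received oral test compound at 15 or 60 mg/kg on alternate days, or vehicle. Splenocytes from these mice were cultured with LPS (1 μg/ml) for 24 h.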

[11] = 3 mg/kg peritoneally, versus vehicle

`COc1ccc2cc3[n+](cc2c1OC)CCc1cc2c(cc1-3)OCO2` [Berberine, reference compound] showed an IC50 (NFAT5 [1]) of 4000 nM.

In the case of `COc1ccc2c(Cc3ccccc3F)c3[n+](cc2c1OC)CCc1cc2c(cc1-3)OCO2.[Br-]` [KRN2, 13-(2-Fluorobenzyl)-9,10-dimethoxy-5,6-dihydro-[1,3]dioxolo[4,5-g]isoquinolino[3,2-a]isoquinolin-7-ium bromide], the NO production (RAW 264.7 cells) is reported as “dose-dependently lowered”, the “mRNA and protein expression levels of IL-6, TNF-α, and GM-CSF” value (RAW 264.7 macrophages; RAW 264.7, 0.8 μM, LPS 1 μg/ml) is reported as “significantly decreased” and the “expression level of iNOS” value (RAW 264.7 macrophages; RAW 264.7, LPS 1 μg/ml 24 h, western blot) is reported as “dose-dependently lowered”. The “high salt-induced increase in Nfat5 mRNA expression” value [2] was “neither mitigated”, the NFAT1-dependent reporter activity (NFAT1) was “only slightly inhibited” and the “iNOS, IL-6, and TNF-α expressions” value (murine splenocytes) was “decreases”. For the same molecule, the “high salt-induced increase in NFAT5 mRNA and protein” value (NFAT5 [3]) was “did not repress”, the “mRNA expression levels of Ar and Bgt” value (NFAT5 [3]; RAW 264.7 stimulated with high salt (NaCl 45 mM 12 h), 0.8 μM) was “had no effect” and the “LPS-induced NFAT5 mRNA and protein expression” value (NFAT5 [4]; RAW 264.7, 0.8 μM, LPS 1 μg/ml) was “nearly completely blocked”. The “translocation of NFAT5 into the nucleus” value (NFAT5 [4]; RAW 264.7, 0.8 μM, LPS 1 μg/ml 12 h) was “inhibited”, the “LPS-stimulated increase in NFAT5 protein expression” value (NFAT5 [4]; RAW 264.7 macrophages, 0.5 μM, western blot) was “significantly suppressed” and the “degradation of IκB” value (NF-κB p65) was “nor blocked”. For the same molecule, the “phosphorylation and translocation of p65” value (NF-κB p65) was “neither influenced”, the “CREB-dependent reporter (luciferase) activity” value (CREB) was “not suppressed” and the IC50 (NFAT5 [1]) was 100 nM. The “anti-NFAT5 activity relative to BBR” value (NFAT5 [1]; ratio of IC50 values, KRN2 versus BBR) was 40 times, the “ELK-dependent reporter (luciferase) activity” value (ELK) was “not suppressed” and the arthritis severity ([5]; 3 mg/kg peritoneally every day for 3 weeks from day 21) was “significantly decreased”. The “serum levels of anti-type II collagen antibody, IL-6, and TNF-α” value ([5]; 3 mg/kg peritoneally, day 40) was “significantly decreased”, the “inflammatory cell infiltration, synovial hyperplasia, and joint destruction” value [5, 11] was “limited degree” and the “number of anti-F4/80+ macrophages in joints” value [5, 11] was “significantly lower”. The CIA development ([5]; oral 3 mg/kg every other day for 3 weeks from day 21 (data not shown)) was “failed to suppress”, the “LPS-induced NFAT5 promoter activity” value (NFAT5 promoter; LPS 1 μg/ml 20 h) was “specifically repressed” and the “high salt-induced NFAT5 promoter activity” value (NFAT5 promoter; NaCl 45 mM 20 h) was “failed to reduce”. The “NF-κB p65 binding to Nfat5 promoter 1” value [6] was “dose-dependently inhibited”, the “p38 MAPK activity” value (p38 MAPK) was “neither ROS nor p38 MAPK activity was affected” and the “plasma level after oral administration” value ([7]; oral administration) was “not detectable”. For the same molecule, the “recruitment of NF-κB p65 to the Nfat5 promoter region” value [8] was “nearly completely eliminated”, the “LPS-stimulated increase in NFAT5 protein and mRNA” value [9] was “mitigated” and the “expression levels of Il6 and Tnf” value ([9]; LPS) was “decreased”. For the same molecule, the “number of anti-F4/80+ cells infiltrated in joints” value ([10]; 3 mg/kg peritoneally) was “declined”, the “paw swelling (ankle and footpad diameter)” value ([10]; 3 mg/kg peritoneally every day for 2 weeks, versus vehicle) was “significantly lower” and the “inflammatory cell infiltration, synovial hyperplasia, and joint destruction (H&E)” value [10, 11] was “lesser degrees”. The ROS (ROS) was “neither ROS nor p38 MAPK activity was affected”.

In the case of `COc1ccc2c(Cc3ccccc3F)c3n(c(=O)c2c1OC)CCc1cc2c(cc1-3)OCO2` [KRN5, 13-(2-Fluorobenzyl)-9,10-dimethoxy-5,6-dihydro-8H-[1,3]dioxolo[4,5-g]isoquinolino[3,2-a]isoquinolin-8-one], the “expressions of NFAT5, IL-6, MCP-1, and GM-CSF” value (RAW 264.7 macrophages; RAW 264.7, 1 μM, LPS 1 μg/ml 24 h) is reported as “inhibited”, the “NFAT5 expression in spleen cells stimulated by LPS” value (splenocytes of CIA mice) is reported as “reduced” and the IC50 (NFAT5 [1]) is reported as 750 nM. For the same molecule, the “efficacy in suppressing arthritis compared to methotrexate” value ([5]; oral 60 mg/kg, methotrexate 5 mg/kg orally twice a week) was “more potent”, the arthritis severity ([5]; oral 15 and 60 mg/kg every other day for 3 weeks from day 21) was “dose-dependently mitigated” and the “serum anti-type II collagen IgG” value ([5]; oral, day 44) was “significantly decreased”. For the same molecule, the side effects ([5]; oral, throughout the experiments (data not shown)) was “no side effects were noted” and the half-life ([7]; plasma, po) was > 8 h.

With `CC(C)C[C@@H](C=O)NC(=O)[C@H](CC(C)C)NC(=O)[C@H](CC(C)C)NC(=O)OCc1ccccc1` [MG132, reference compound] (Cbz-Leu-Leu-Leu-aldehyde) the “NF-κB p65 binding to Nfat5 promoter 1” value [6] was “did not affect it”.

For `C[S+]([O-])c1ccc(-c2nc(-c3ccncc3)c(-c3ccc(F)cc3)[nH]2)cc1` (stereo not drawn) [SB253580, reference compound], the “high salt-induced increase in NFAT5 mRNA and protein” value (NFAT5 [3]) was “completely blocked”.

Source: PMC5405180 (EBioMedicine, 2017)
